How the values were obtained:
Assay type in all cases: functional, cell-based
[1] = test system: AGS; assay: Growth inhibition of AGS cell line at 13.72 nM derived from human gastric carcinoma; conditions: Stomach
Procedure, shortened: (§1)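 Tumor cells were exposed to the compound added as a methanol solution and cultured in a 5% CO2 incubator for 7 days (4 days for some table entries). Cells were counted, and percent growth inhibition = (mean control count − mean treated count)/mean control count × 100.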

[2] = test system: PC-3; assay: Growth inhibition of PC-3 cell line at 13.72 nM derived from prostate cancer; conditions: Homo sapiens; procedure, shortened: as §1
[3] = test system: HCT-15; assay: Growth inhibition of HCT-15 cell line at 2.74 nM derived from human colon carcinoma; procedure, shortened: as §1
[4] = test system: LNCaP; assay: Growth inhibition of LNCaP cell line at 13.72 nM derived from prostate cancer; conditions: Homo sapiens; procedure, shortened: as §1
[5] = test system: HCT-15; assay: Growth inhibition of HCT-15 cell line at 13.72 nM derived from human colon carcinoma; procedure, shortened: as §1
[6] = test system: AGS; assay: Growth inhibition of AGS cell line at 0.54 nM derived from human gastric carcinoma; conditions: Stomach; procedure, shortened: as §1
[7] = test system: LNCaP; assay: Growth inhibition of LNCaP cell line at 0.54 nM derived from prostate cancer; conditions: Homo sapiens; procedure, shortened: as §1
[8] = test system: HCT-15; assay: Growth inhibition of HCT-15 cell line at 0.54 nM derived from human colon carcinoma; procedure, shortened: as §1
[9] = test system: LNCaP; assay: Growth inhibition of LNCaP cell line at 2.74 nM derived from prostate cancer; conditions: Homo sapiens; procedure, shortened: as §1
[10] = test system: AGS; assay: Growth inhibition of AGS cell line at 2.74 nM derived from human gastric carcinoma; conditions: Stomach; procedure, shortened: as §1

Substance: TETRAKIS((TRISHYDROXYMETHYL) PHOSPHINE)GOLD(I) CHLORIDE
- inhibition [1]: 59.5%
- inhibition [2]: 27%
- inhibition [3]: 58.3%
- inhibition [4]: 83.9%
- inhibition [5]: 87.5%
- inhibition [6]: 10.2%
- inhibition [7]: 47.4%
- inhibition [8]: 22.5%
- inhibition [9]: 59.2%
- inhibition [10]: 17.4%
